High-throughput results as filed in PubChem BioAssay.
HNF4A DNA FP – change in binding of human HNF4 alpha to DNA | 360,000 compounds, 0.3% hits | HNF4a-FITC DNA binding, fluorescence polarization, 1 h | activity change, % at 10 µM; in the data active = activity change above about 30%, passing the limit was not always enough
SENP1 FRET inh – inhibitors of human SENP1 SUMO protease catalytic domain. Q9P0U3. recombinant SENP1 catalytic domain, CyPet-SUMO1-YPet FRET cleavage. inhibition, % at 10 µM. 360,000 compounds, 0.21% hits. AID 624204;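 active = inhibition at least 30% at 10 µM, raw YFP signal under a set limit, fluorescence ratio 0.5 to 1.5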;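 note: 0% = enzyme with DMSO and 100% = no enzyme wells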
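Compound: 10 µM single point, 0.5% DMSO; Test system: hSENP1 catalytic domain, recombinant; Timing: 50 min reaction at room temperature; Technique: FRET, CFP and YFP emission; Control set: no-enzyme wells low, DMSO-plus-enzyme wells high control.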
CSN deneddyl inh – CSN deneddylation inhibition; inhibition, % at 12.5 µM; Q92905; Purified CSN, SCF-Nedd8-OG deneddylation, fluorescence polarization; AID 651999; 360,000 compounds, 0.38% hits;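 active = pattern-corrected inhibition above about 35%, with an unprinted fluorescence ratio check between 0.5 and 1.5, limit read from the data, passing the limit was not always enough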;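 note: 0% = enzyme with substrate and 100% = substrate without enzyme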
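Material: human Csn5 produced in HEK293T cells; Input: enzyme 0.24 nM; Reagent: SCFSkp2-Nedd8OG substrate at 10 nM final; Dosing: 12.5 µM compound; Incubation: 90 min reaction at room temperature; Detection: fluorescence polarization of the substrate; Evaluation: % inhibition of substrate cleavage by Csn5; Control set: substrate-only high control, full reaction low control.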
TPT1 inh – C. albicans TPT1 enzyme inhibition; recombinant caTPT1, FP RNA substrate dephosphorylation; inhibition, % at 5 µM; 300,000 compounds, 0.81% hits; AID 1962;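 active = inhibition above the mean of all tested compounds plus 3 SD, set per screening campaign, cut at about 24% in these data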;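 note: plate controls were DMSO alone for no effect and ferristatin control at 100 nM for full effect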
Rpn11 block – blocks the human proteasome subunit Rpn11. O00487. human 26S proteasome, Ub4-pepOG fluorescence polarization; 20S core pre-blocked with epoxomicin. inhibition, % at 20 µM. 360,000 compounds, 0.59% hits. AID 588493;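 active = inhibition at 20 µM, scaled to each plate's controls, above about 33%, limit read from the data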
Target sequence (O00487 whole entry, looked up): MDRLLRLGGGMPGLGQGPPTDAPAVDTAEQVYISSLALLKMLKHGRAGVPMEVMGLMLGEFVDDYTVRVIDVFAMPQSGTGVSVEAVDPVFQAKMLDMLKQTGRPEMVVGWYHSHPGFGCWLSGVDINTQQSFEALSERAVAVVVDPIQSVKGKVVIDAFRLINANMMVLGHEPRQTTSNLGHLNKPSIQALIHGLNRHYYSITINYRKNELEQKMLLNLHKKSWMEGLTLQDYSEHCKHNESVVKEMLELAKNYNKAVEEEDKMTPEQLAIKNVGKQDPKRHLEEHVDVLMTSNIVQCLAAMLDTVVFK
Rpn11 confirm – Rpn11 inhibition confirmation, single concentration | shares compounds with Rpn11 block | purified human 26S proteasome, Ub4-pepOG fluorescence polarization; proteasome pretreated with epoxomicin | inhibition, % at 20 µM | 1,900 compounds, 29% hits | AID 602318
MMP-2 counter – MMP-2 (human) inhibition counter-screen; shares compounds with Rpn11 block; recombinant MMP-2, FRET peptide cleavage fluorescence; inhibition, % at 20 µM; 1,900 compounds, 4% hits;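 note: human MMP-2 activated beforehand with APMA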
Thrombin inh – counter-screen for RPN11 inhibitors: inhibition of bovine thrombin | shares compounds with Rpn11 block | 1,900 compounds, 13% hits | inhibition, % at 20 µM | bovine thrombin cleavage of Ub4-pepOG, fluorescence polarization;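 active = mean inhibition at least 40% at 20 µM, or signal 3 deviations below plate average, so some actives read negative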;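 note: plate controls were thrombin with DMSO for no effect and buffer wells lacking thrombin for full effect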
The depositor's hits bear a star; nt = no result given. Hits are enriched below; roughly 1.6% of the tested compounds scored in any of these assays. Cut-off read from the data, not from the text of the source, unless noted: active = inhibition above about 40%; inactive = the rest.

SMILES	HNF4A DNA FP	SENP1 FRET inh	CSN deneddyl inh	TPT1 inh	Rpn11 block	Rpn11 confirm	MMP-2 counter	Thrombin inh
CCN(CC)c1cc(CS(=O)c2ccccc2)nc(-c2ccccc2)n1 (centres undefined)	1	0	-1	-4	3	nt	nt	nt
COc1cccc(-c2csc(N3CCN(C(=S)Nc4cccc(Cl)c4)CC3)n2)c1	4	1	3	-4	35*	18	39	10
COc1cccc(/C=N/NC(=O)c2cc3cc([N+](=O)[O-])ccc3s2)c1O	60	9	120	12	62*	34	-23	-19
O=C1CNC(=S)N1Cc1ccc(F)cc1	3	1	2	3	4	nt	nt	nt
CCCOc1ccc(C(=O)NC(=S)N2CCN(c3cc4c(cc3F)c(=O)c(C(=O)O)cn4CC)CC2)cc1	-6	0	-1	0	154*	-7	-19	-10
COCc1cc(C)nc(N/N=C/c2ccc(-c3cc(C(=O)O)ccc3Cl)o2)c1C#N	nt	nt	nt	0	nt	nt	nt	nt
COC(=O)CC1OCC=C2CN3CCC45C6=CC(=O)C(=O)C([N+](=O)[O-])=C6NC4C1C2CC35 (centres undefined)	0	2	0	nt	-9	nt	nt	nt
CCOC(=O)c1cc2c(=Cc3ccc(N(C)C)cc3)c3ccccc3n2[n+]1C	57*	44	19	nt	43*	27	-48	18
CC(=O)c1sc(NC(=O)CCCOc2ccc(Cl)cc2)nc1C	24	-2	5	4	77*	12	14	-9
Cc1ccc(/C=C2\SC(=S)N(CCCC(=O)NNC(=O)c3ccccc3O)C2=O)cc1	10	-1	4	3	42*	43*	-32	-22
Cc1ccc2oc(=O)c3cc(C(=O)NCCCN4CCCCCC4)sc3c2c1	20	-13	14	2	56*	7	-4	-9
Cc1ccnc(NS(=O)(=O)c2ccc(NC(=O)c3cc(-c4ccccc4)nc4ccccc34)cc2)n1	8	-33	3	1	22	nt	nt	nt
CC(C)(C)OC(=O)n1cccc1/C=C1\c2ccccc2C(=O)N1c1ccccc1	28	-27	13	nt	41*	34	21	7
Cc1ccc(C(=O)N=c2sccn2C)cc1S(=O)(=O)N1CCOCC1	37*	0	0	-3	68*	1	30	14
COC(=O)Cn1cnc2sc3c(c2c1=O)CCCC3	-3	-1	-4	-5	-7	nt	nt	nt
O=C1CC(c2ccccc2)CC2=C1C1(CCCC1)N=C(Nc1nc3ccccc3o1)N2 (centres undefined)	0	-1	0	nt	13	nt	nt	nt
Nc1c(-c2ccccc2)c(CSc2nc3ccccc3[nH]2)nn1-c1cccc(Cl)c1	13	6	-2	2	63*	42*	25	18
NC(=O)c1c(NC(=O)c2ccc(S(=O)(=O)N3CCOCC3)cc2)sc2c1CCCCC2	-3	2	1	-2	3	nt	nt	nt
CC1(C(=O)NCc2ccco2)Cc2c(-c3cccc(C(N)=O)c3)ccnc2O1 (centres undefined)	-5	2	-1	nt	0	nt	nt	nt
N=c1oc2ccc(Br)cc2cc1C(=O)NCc1ccccc1	3	-9	4	0	4	nt	nt	nt
N#Cc1c(-c2ccco2)cc(C2CC2)nc1N	23	-30	17	6	42*	-7	-54	-4
COc1cc(-c2cc(N)n(S(=O)(=O)c3ccccc3)n2)cc(OC)c1OC	3	1	5	-1	-10	nt	nt	nt
CC1Nc2ncnc(N3CCc4ccccc4C3)c2N(Cc2ccc(Cl)cc2)C1=O (centres undefined)	31	-1	14	12	43*	31	4	15
O=C(O)CCCCN1C(=O)/C(=C\c2ccc(OCc3ccccc3)c(OCc3ccccc3)c2)SC1=S	-31	-54	8	2	43*	43*	2	0
